# Measured values from different studies.
# Protocols differ between the studies behind these lines.
# Target: Uncharacterized serine/threonine-protein kinase SBK3 (SBK3, Homo sapiens, UniProt P0C264)
# Sequence (P0C264 1-359, as in one of the studies): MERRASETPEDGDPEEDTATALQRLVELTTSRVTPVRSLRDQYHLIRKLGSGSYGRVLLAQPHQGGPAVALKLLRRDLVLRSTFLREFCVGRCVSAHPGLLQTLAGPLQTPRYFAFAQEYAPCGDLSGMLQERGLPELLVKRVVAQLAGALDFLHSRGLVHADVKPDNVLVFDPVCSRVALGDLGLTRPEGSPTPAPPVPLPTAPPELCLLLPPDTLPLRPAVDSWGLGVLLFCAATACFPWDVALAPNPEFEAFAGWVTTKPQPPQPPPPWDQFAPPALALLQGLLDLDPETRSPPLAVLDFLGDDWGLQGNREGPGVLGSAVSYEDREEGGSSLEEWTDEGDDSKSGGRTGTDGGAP
SMILES,test,conditions,remaining binding
C[C@@H](c1ccc(-n2cnc3c(N)ncnc32)cc1)N1CCc2nn(C)c(Cc3ccccc3)c2C1=O,"binding, competition with immobilised ligand",0.1 µM,99%
CN(c1nccc(-c2cnn3ncccc23)n1)C1CC1,binding,1 µM,100%
COc1ccc2c(c1)O[C@H](c1ccc(OC)c(OC)c1)C[C@@H]2NC(=O)C1(c2ccc3c(c2)OC(F)(F)O3)CC1,"cell-free assay, competition with immobilised ligand",1 µM,100%
FC(F)(F)Oc1cccc(-c2cnc3ccc(-c4ccncc4)nn23)c1,"binding, competition with immobilised ligand",5 µM,100%
CO[C@@H](C)c1c(Nc2ccc([C@@H](N(C)C(=O)C3CCS(=O)(=O)CC3)C(F)(F)F)cc2)cnc2cc(Cl)nn12,"cell-free assay, competition with immobilised ligand",1 µM,81%
O=C(NCCCN1CCOCC1)c1ccc(Nc2ncc(Cl)c(-c3ccc(Cl)s3)n2)cc1,"binding, competition with immobilised ligand",1 µM,79%
CC(=O)C1=C(C)N(c2cccc(C(F)(F)F)c2)C(=O)N[C@@H]1c1ccc(C#N)nc1,"cell-free assay, competition with immobilised ligand",1 µM,100%
O=C(c1ccc(Nc2nccc(-c3cc4ccccc4s3)n2)cc1)N1CCC(N2CCCC2)CC1,"binding, competition with immobilised ligand",1 µM,88%
CN(C)C(=O)Cn1cc(-c2nc([C@@](C)(c3ccc(-c4cnc(N)nc4)cc3)C3CC3)no2)cn1,"cell-free assay, competition with immobilised ligand",1 µM,71%
CNC(=O)[C@@H]1CC[C@@H](n2c(-c3ccc4cnccc4c3)nc3ccc(C(=O)NCc4cccc(C(N)=O)c4)cc32)C1,"binding, competition with immobilised ligand",1 µM,87%
C[C@@H]1CCN(c2nccc(-c3cnn4ncccc34)n2)C1,binding,1 µM,99%
O=C(Nc1c[nH]nc1C(=O)NC1CCNCC1)c1cc(F)cc(F)c1,"binding, competition with immobilised ligand",1 µM,100%
CN(CCCC(F)(F)F)c1nccc(-c2cnn3ncccc23)n1,binding,1 µM,42%
O=C(Nc1ccc(Oc2ccc(F)cc2)cc1)N1CCc2ncccc2[C@H]1c1ccc(F)cc1,"cell-free assay, competition with immobilised ligand",1 µM,70%
Cc1cnn2ncc(-c3ccnc(N(C)C)n3)c2c1,binding,1 µM,26%
O=S(=O)(NC1CCC(c2cc(F)ccc2F)(S(=O)(=O)c2ccc(Cl)cc2)CC1)C(F)(F)F (centres unmarked),"cell-free assay, competition with immobilised ligand",1 µM,93%
CC1CCCN1c1nccc(-c2cnn3ncccc23)n1 (centres unmarked),binding,1 µM,100%
Cc1cnc(Nc2ccc(C(=O)N3CCC(N4CCCC4)CC3)cc2)nc1-c1cc2ccccc2s1,"binding, competition with immobilised ligand",1 µM,46%
N[C@H]1CCN(c2nccc(-c3cnn4ncccc34)n2)C1,binding,1 µM,100%
COc1cnc(Nc2cccc(S(N)(=O)=O)c2)nc1N1CCN(c2ccccc2)CC1,"binding, competition with immobilised ligand",1 µM,100%
